Assay results of several laboratories.
Compare with care: the assays were run in different laboratories.
SP140: SP140 (Homo sapiens, UniProt Q13342)
ANKK1: Ankyrin repeat and protein kinase domain-containing protein 1 (ANKK1, Homo sapiens, UniProt Q8NFD2)

CCCOc1ccc(OC)c(F)c1C(=O)c1ccc(C(=O)N[C@@H]2CNC[C@H]2NC(=O)c2ccc3[nH]ncc3c2)cc1
remaining activity (Serine/threonine-protein kinase Sgk2 (SGK2, Homo sapiens, UniProt Q9HBY8); enzyme activity, inhibitor; 0.5 µM): 16%

Cc1cc2c(cc1N1C(=O)c3cccc4c(Cl)ccc(c34)C1=O)n(C)c(=O)n2C
ΔTm (SP140; thermal stability, DSF; 10 µM): -0.9 °C

CC(C)(C)c1nc(-c2cccc(NS(=O)(=O)c3c(F)cccc3F)c2F)c(-c2ccnc(N)n2)s1
remaining activity (Cyclin-dependent kinase 1, with cyclin E1 (CDK1, Homo sapiens, UniProt P06493); enzyme activity, inhibitor, radiometric; 1 µM): 57%

Cc1cnc(Nc2ccc(OCCN3CCCC3)cc2)nc1Nc1cccc(S(=O)(=O)NC(C)(C)C)c1
ΔTm (SP140; thermal stability, DSF; 10 µM): -0.01 °C

Oc1c(Br)cc(Oc2ccc(Br)cc2Br)cc1Br
Km (Sulfotransferase 1E1 (SULT1E1, Homo sapiens, UniProt P49888); enzyme activity, substrate): 4.23 µM

Cc1ccc(C(=O)Nc2ccc(CN3CCN(C)CC3)c(C(F)(F)F)c2)cc1C#Cc1cnc2cccnn12
remaining signal (ANKK1; cell-free assay; 23.5 nM): 56%

Cc1ccc(S(=O)(=O)Nc2ccc(-n3nc(C(F)(F)F)cc3C(F)(F)F)cc2)cc1
remaining activity (Calcium release-activated calcium channel protein 1 (Rattus norvegicus, UniProt Q5M848); ion current, inhibitor, patch clamp; RBL-2H3; 3 µM): 60%

CC(C)(C)c1nc2c(s1)c1nc(N)ncc1c1ccc(NS(=O)(=O)c3c(F)cccc3F)c(F)c12
remaining activity (Cyclin-dependent kinase 1, with cyclin A2 (CDK1, Homo sapiens, UniProt P06493); enzyme activity, inhibitor, radiometric; 1 µM): 100%

OCc1cc(C(O)CNCCCCCCOCCCCc2ccccc2)ccc1O (stereo not drawn)
inhibition (C-X-C chemokine receptor type 4 (CXCR4, Homo sapiens, UniProt P61073); calcium signal, antagonist; U87.CD4.CXCR4; 0.8 µM): 9%

Nc1ncnc2occ(-c3ccc(NC(=O)Nc4cc(C(F)(F)F)ccc4F)cc3)c12
remaining signal (ANKK1; cell-free assay; 20 µM): 3.6%

CC(C)(O)[C@H]1CC[C@H](Nc2ccc3ncc(-c4cccc(C(F)(F)F)c4)n3n2)CC1
remaining activity (Cyclin-dependent kinase 1, with cyclin E (CDK1, Homo sapiens, UniProt P06493); enzyme activity, inhibitor; 1 µM): 107%

Oc1ccc(-c2nc(-c3ccncc3)c(-c3ccc(F)cc3)[nH]2)cc1
ΔTm (SP140; thermal stability, DSF; 10 µM): 0.36 °C
